pIC50, pKi: −log10 of the molar value. The source made the active and inactive calls. The rule behind the calls is not given here.
How the values were obtained:
[1] = target: T1, Protein farnesyltransferase/geranylgeranyltransferase type-1 subunit alpha (Saccharomyces cerevisiae S288c) (UniProt P29703); test: Activity at Saccharomyces cerevisiae protein farnesyltransferase upto 200 uM by continuous fluorescence assay
T1 sequence (whole entry): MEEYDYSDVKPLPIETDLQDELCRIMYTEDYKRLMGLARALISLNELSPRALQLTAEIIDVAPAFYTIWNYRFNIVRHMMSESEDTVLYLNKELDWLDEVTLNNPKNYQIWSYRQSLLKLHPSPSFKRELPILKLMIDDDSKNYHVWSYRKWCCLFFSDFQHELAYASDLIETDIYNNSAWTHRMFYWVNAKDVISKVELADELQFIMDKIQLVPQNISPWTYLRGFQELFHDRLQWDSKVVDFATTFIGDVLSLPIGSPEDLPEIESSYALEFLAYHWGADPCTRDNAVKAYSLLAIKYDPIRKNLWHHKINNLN
In short: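 Purified yeast PFTase; continuous fluorescence read-out of dansyl signal increase on prenylation of N-dansyl-GCVIA acceptor, with analogue replacing FPP at up to 200 µM.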

[2] = target: T1, Protein farnesyltransferase/geranylgeranyltransferase type-1 subunit alpha (Saccharomyces cerevisiae S288c); test: Binding affinity to Saccharomyces cerevisiae protein farnesyltransferase assessed as photolabeling at 29 uM by SDS-PAGE based phosphor imaging analysis in absence of UV irradiation; settings: tested as the 32P-labelled form
[3] = target: T2, Protein farnesyltransferase/geranylgeranyltransferase type-1 subunit alpha (Saccharomyces cerevisiae S288c, UniProt P29703); test: Inhibition of Saccharomyces cerevisiae protein farnesyltransferase assessed as farnesylation of N-dansyl-GCVIA
T2 sequence (P29703 whole entry): T1 sequence (whole entry)
In short: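 Purified ScPFTase at 5.0 nM; continuous fluorescence assay following dansyl fluorescence rise as N-dansyl-GCVIA (2.4 µM) is prenylated. For IC50, FPP fixed at 2.4 µM, inhibitor 0–20 µM, duplicates, direct fit of rate vs inhibitor concentration. For KI, 4×6 grid of duplicates with FPP at 1, 2, 5, 7.0 µM and inhibitor 0–2 µM; initial velocities, Eadie-Hofstee plot.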

[4] = target: T1, Protein farnesyltransferase/geranylgeranyltransferase type-1 subunit alpha (Saccharomyces cerevisiae S288c); test: Binding affinity to Saccharomyces cerevisiae protein farnesyltransferase assessed as enzyme alpha subunit photolabeling at 29 uM by SDS-PAGE based phosphor imaging analysis; settings: tested as the 32P-labelled form
In short: (§1)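 Purified enzyme (50 µg/mL) in 52 mM Tris·HCl pH 7.0, 5.8 mM DTT, 12 mM MgCl2, 12 µM ZnCl2, 25 mM NH4HCO3 with [32P]probe 29 µM; irradiated 350 nm, 6 h, 4 °C; protection runs add FPP 100 µM final. SDS loading buffer, 70 °C 20 min, 12% Tris-Tricine SDS-PAGE, Coomassie stain, phosphorimaging.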

[5] = target: T1, Protein farnesyltransferase/geranylgeranyltransferase type-1 subunit alpha (Saccharomyces cerevisiae S288c); test: Binding affinity to Saccharomyces cerevisiae protein farnesyltransferase assessed as enzyme beta subunit photolabeling at 29 uM by SDS-PAGE based phosphor imaging analysis; settings: tested as the 32P-labelled form; in short: as §1
[6] = target: T1, Protein farnesyltransferase/geranylgeranyltransferase type-1 subunit alpha (Saccharomyces cerevisiae S288c); test: Binding affinity to Saccharomyces cerevisiae protein farnesyltransferase assessed as photolabeling at 29 uM by SDS-PAGE based phosphor imaging analysis in presence of excess farnesyl diphosphate; settings: tested as the 32P-labelled form; in short: as §1
[7] = test system: Drosophila melanogaster; test: Binding affinity to Drosophila melanogaster farnesyl diphosphate synthase assessed as photolabeling at 29 uM by SDS-PAGE based phosphor imaging analysis in absence of UV irradiation; settings: tested as the 32P-labelled form
[8] = target: T3, Farnesyl diphosphate synthase (Escherichia coli K-12) (UniProt P22939); test: Binding affinity to Escherichia coli farnesyl diphosphate synthase assessed as photolabeling at 29 uM by SDS-PAGE based phosphor imaging analysis; settings: tested as the 32P-labelled form; in short: as §1
T3 sequence (whole entry): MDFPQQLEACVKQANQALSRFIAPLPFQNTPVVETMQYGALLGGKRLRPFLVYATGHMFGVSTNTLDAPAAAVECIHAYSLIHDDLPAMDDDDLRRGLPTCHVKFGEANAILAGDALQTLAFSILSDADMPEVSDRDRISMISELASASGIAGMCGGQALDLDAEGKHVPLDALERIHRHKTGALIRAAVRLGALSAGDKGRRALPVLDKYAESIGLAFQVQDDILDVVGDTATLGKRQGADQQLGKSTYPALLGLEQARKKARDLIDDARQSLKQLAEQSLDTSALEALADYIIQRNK

[9] = test system: Nostoc; test: Binding affinity to Nostoc PCC 7120 sesquiterpene synthase assessed as photolabeling at 29 uM by SDS-PAGE based phosphor imaging analysis; settings: tested as the 32P-labelled form; in short: as §1
[10] = test system: Nostoc; test: Substrate activity at Nostoc PCC 7120 sesquiterpene synthase in absence of farnesyl diphosphate; settings: tested as the 32P-labelled form
[11] = test system: Nostoc; test: Inhibition of Nostoc PCC 7120 sesquiterpene synthase in presence of farnesyl diphosphate
In short: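 Purified cyclase (10 µg) in 200 µL 10 mM Tris·HCl pH 8.0, 10 mM MgCl2, 1.0 mM 2-mercaptoethanol with probe and/or FPP (50, 100 or 200 µM), sealed vial, 18 h at 25 °C; headspace sampled 10 min by SPME, GC/MS analysis of sesquiterpene product.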

[12] = target: T3, Farnesyl diphosphate synthase (Escherichia coli K-12); test: Binding affinity to Escherichia coli farnesyl diphosphate synthase assessed as photolabeling at 29 uM by SDS-PAGE based phosphor imaging analysis in absence of UV irradiation; settings: tested as the 32P-labelled form
[13] = test system: Nostoc; test: Binding affinity to Nostoc PCC 7120 sesquiterpene synthase assessed as photolabeling at 29 uM by SDS-PAGE based phosphor imaging analysis in presence of excess farnesyl diphosphate; settings: tested as the 32P-labelled form; in short: as §1
[14] = target: T3, Farnesyl diphosphate synthase (Escherichia coli K-12); test: Binding affinity to Escherichia coli farnesyl diphosphate synthase assessed as photolabeling at 29 uM by SDS-PAGE based phosphor imaging analysis in presence of excess farnesyl diphosphate; settings: tested as the 32P-labelled form; in short: as §1
[15] = test system: Drosophila melanogaster; test: Binding affinity to Drosophila melanogaster farnesyl diphosphate synthase assessed as photolabeling at 29 uM by SDS-PAGE based phosphor imaging analysis in presence of excess farnesyl diphosphate; settings: tested as the 32P-labelled form; in short: as §1
[16] = test system: Drosophila melanogaster; test: Binding affinity to Drosophila melanogaster farnesyl diphosphate synthase assessed as photolabeling at 29 uM by SDS-PAGE based phosphor imaging analysis; settings: tested as the 32P-labelled form; in short: as §1

`CC(C)=CCC/C(C)=C/CC/C(C)=C/COP(=O)(O)OP(=O)(O)Cc1cccc(C(=O)c2ccccc2)c1` was tested, and the Activity [1] was “inactive”, the Activity [2] was “inactive” and the pIC50 [3] was 5.24. The Activity [4] was “inactive”, the Activity [5] was “Active” and the Activity [6] was “inactive”.

Compound `C/C(=C\COP(=O)(O)OP(=O)(O)O)CC/C=C(\C)COC(=O)[C-]([N+]#N)C(F)(F)F` has a pIC50 [3] of 6.14 and a pKi [3] of 6.70.

`C/C(=C\COP(=O)(O)OP(=O)(O)O)COCc1cccc(C(=O)c2ccccc2)c1` showed a pIC50 [3] of 5.47 and a pKi [3] of 6.21.

In the case of `CC(C)=CCC/C(C)=C/CC/C(C)=C/COP(=O)(O)OP(=O)(O)Cc1ccc(C(=O)c2ccccc2)cc1`, the Activity [7] was “inactive”, the Activity [8] was “Active” and the Activity [1] was “inactive”. For the same compound, the Activity [9] was “Active”, the Activity [2] was “inactive” and the Activity [10] was “Active”. The inhibition [11] was “inactive”, the Activity [12] was “inactive” and the pIC50 [3] was 5.52. The pKi [3] was 6.32, the Activity [13] was “inactive” and the Activity [4] was “inactive”. The Activity [14] was “inactive”, the Activity [15] was “inactive” and the Activity [5] was “Active”. The Activity [6] was “inactive” and the Activity [16] was 46%.

— ChEMBL document CHEMBL1154049, “A versatile photoactivatable probe designed to label the diphosphate binding site of farnesyl diphosphate utilizing enzymes” (Bioorg Med Chem, 2009)
